For data set [1], the target named is T1, Renin (Homo sapiens, UniProt P00797).
T1 sequence (P00797 whole entry): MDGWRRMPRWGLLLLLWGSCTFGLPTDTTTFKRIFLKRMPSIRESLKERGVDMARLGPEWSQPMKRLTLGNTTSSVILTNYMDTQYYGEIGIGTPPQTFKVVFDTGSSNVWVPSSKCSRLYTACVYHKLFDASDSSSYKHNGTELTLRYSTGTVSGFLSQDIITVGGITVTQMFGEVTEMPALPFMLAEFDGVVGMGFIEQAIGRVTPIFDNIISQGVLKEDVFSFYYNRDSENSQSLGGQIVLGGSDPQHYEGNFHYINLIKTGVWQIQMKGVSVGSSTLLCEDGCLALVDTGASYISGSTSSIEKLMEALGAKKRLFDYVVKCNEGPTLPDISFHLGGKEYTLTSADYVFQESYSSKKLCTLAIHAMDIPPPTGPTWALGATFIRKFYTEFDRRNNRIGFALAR
As to the kind of experiment: Inhibition of human recombinant renin using Arg-Glu(EDANS)-Ile-His-Pro-Phe-His-Leu-Val-Ile-His-Thr-Lys (DABCYL)-Arg as substrate incubated for 10 mins prior to substrate addition measured after 90 mins by fluorescence assay. Summed up: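 Trypsin-activated recombinant human renin in 50 mM Tris-HCl pH 7.9, 100 mM NaCl, preincubated with compound 10 min at room temperature; FRET substrate Arg-Glu(EDANS)…Lys(DABCYL)-Arg added, 90 min at 37 °C.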

Data set [2] deals with Oryctolagus cuniculus. As to the kind of experiment: Cardiotoxicity in anesthetized New Zealand White rabbit assessed as change in QRS width at 1 mg/kg/min, iv after 10 mins relative to baseline. Also on record: route intravenous. Format: toxicity, organism-based. The following applies: in vivo. Summed up: (§1)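 Female NZW rabbits anesthetized with ketamine 35 mg/kg ip plus xylazine 5 mg/kg ip, tracheotomized, ventilated with room air. ECG and systemic pressure monitored; HR, PR, QRS, QT, QTc quantified. After stabilization, continuous iv infusion 1 mg/kg/min for 1 h; values at 10 min as % change from baseline.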

The next data set has as its system Canis familiaris. As to the kind of experiment: Cardiotoxicity in anesthetized beagle dog assessed as change in heart rate at 0.5 mg/kg/min, iv after 30 mins relative to baseline. Type of data set: toxicity, organism-based, Canis lupus familiaris. Also on record: route intravenous. The following applies: in vivo, 0.5 h. Summed up:
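Anesthetized dogs; after ECG parameters stabilized, compound infused iv continuously at 0.5 mg/kg/min for 1 h. ECG changes at 30 min as % change from baseline; 2 mL blood drawn from left femoral artery for plasma drug concentration.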

Data set [3] has as its target T2, Renin (Macaca fascicularis, UniProt Q6DLS0).
T2 sequence (Q6DLS0 whole entry): T1 sequence (P00797 whole entry) with T68A, I214L, S235A
The experiment in a line: Inhibition of renin in cynomolgus monkey plasma after 1 hr by RIA. Summed up:
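Pooled mixed-gender EDTA cynomolgus monkey plasma with pH adjusting solution and Inhibitor A, compound in 1% DMSO final, incubated 1 h at 37 °C. Angiotensin I by competitive RIA; uninhibited and 4 °C controls define % inhibition; IC50 from four-parameter fit; ratio is compound IC50 over aliskiren IC50 in same plasma batch; ≥2 replicates.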

The subject of the next data set is Cynomolgus monkey. As to the kind of experiment: Inhibition of renin in po dosed furosemide pretreated cynomolgus monkey assessed as reduction in mean arterial blood pressure. Type of data set: functional, organism-based. The note with it: Macaca fascicularis. Summed up:
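Conscious freely moving telemetered cynomolgus monkeys (n = 6), furosemide 5 mg/kg/day im for 3 days before dosing; fasted from morning, fed ≥8 h post-dose. Oral 1, 3, 10 mg/kg or 1% methylcellulose, crossover design; arterial pressure recorded from −3 to 24 h; hourly mean MAP; mean ± SEM.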

The subject of data set [4] is Oryctolagus cuniculus. As to the kind of experiment: Cardiotoxicity in anesthetized New Zealand White rabbit assessed as change in […] at 1 mg/kg/min, iv after 10 mins relative to baseline. The following applies: in vivo. Also on record: route intravenous. Type of data set: toxicity, organism-based. Summed up:
as §1

Structures are written as SMILES. Residue numbers refer to the chain shown, from its start.

With `CC[C@H](C[C@H](O)[C@@H](N)CN1CC(=O)N(c2ccccc2Cl)CC1(C)C)C(=O)N[C@H]1C2CC3CC1C[C@](O)(C3)C2.O=C(O)/C=C/C(=O)O`, the IC50 (in general, the concentration that inhibits the measured activity by half) on Renin [1] was 0.9 nM; against Renin [3], 6.3 nM. The Activity is recorded as -1.3% in the data set with Oryctolagus cuniculus [2], -5.4% in the data set on Canis familiaris and -1.3% in the data set with Oryctolagus cuniculus [4]. Besides, the inhibition result in the data set on Cynomolgus monkey was “Dose-dependent effect”.

The values are drawn from ChEMBL document CHEMBL2384910, “Lead optimization of 5-amino-6-(2,2-dimethyl-5-oxo-4-phenylpiperazin-1-yl)-4-hydroxyhexanamides to reduce a cardiac safety issue: discovery of DS-8108b, an orally active renin inhibitor” (Bioorg Med Chem, 2013).
